Bioassay records: PubChem, several laboratories
Shown is part of a subset that was picked to be rich in hits.
Avidin bead fluor = green autofluorescence of compounds with avidin beads – biophysical, 488/530 nm, flow cytometry, artefact control, profiling panel | compound fluorescence 488/530 nm; stronger effect = higher value | fluorescence (KMESF) at 10 µM | hit rate 0.38% among 220,000 | AID 1775, 2009; in the data active = fluorescence above about 47
ABCB1 inh = ABCB1 efflux pump inhibitors, primary screen, cell-based, multiplex, flow cytometry, ABCG2 counter-screen. CCRF-Adr cells, JC-1 efflux. inhibition, % at 6.6 µM. AID 1326, 2008. ATP-dependent translocase ABCB1 (Homo sapiens), P08183. hit rate 0.067% among 190,000; in the data active = inhibition above about 40%;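 note: higher value means more JC-1 retained so stronger ABCB1 efflux block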
GSH bead fluor = compound fluorescence on glutathione beads, profiling panel, artefact control, biophysical, 488/530 nm, flow cytometry; GSH beads flow cytometry, compound fluorescence 488/530 nm; stronger effect = higher value; fluorescence (KMESF) at 10 µM; hit rate 0.25% among 190,000; AID 1776, 2009; in the data active = fluorescence above about 89;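 note: glutathione beads carrying GST-tagged Bcl family fusion proteins plus one bare bead set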
PKD1 kinase inh = inhibitors of human PKD1 kinase, biochemical, fluorescence polarization; Serine/threonine-protein kinase D1 (Homo sapiens), Q15139; hit rate 0.056% among 200,000; AID 797, 2007; PKD1 kinase fluorescence polarization assay; inhibition, % (concentration not given with the values)
Target sequence (Q15139 whole entry, looked up): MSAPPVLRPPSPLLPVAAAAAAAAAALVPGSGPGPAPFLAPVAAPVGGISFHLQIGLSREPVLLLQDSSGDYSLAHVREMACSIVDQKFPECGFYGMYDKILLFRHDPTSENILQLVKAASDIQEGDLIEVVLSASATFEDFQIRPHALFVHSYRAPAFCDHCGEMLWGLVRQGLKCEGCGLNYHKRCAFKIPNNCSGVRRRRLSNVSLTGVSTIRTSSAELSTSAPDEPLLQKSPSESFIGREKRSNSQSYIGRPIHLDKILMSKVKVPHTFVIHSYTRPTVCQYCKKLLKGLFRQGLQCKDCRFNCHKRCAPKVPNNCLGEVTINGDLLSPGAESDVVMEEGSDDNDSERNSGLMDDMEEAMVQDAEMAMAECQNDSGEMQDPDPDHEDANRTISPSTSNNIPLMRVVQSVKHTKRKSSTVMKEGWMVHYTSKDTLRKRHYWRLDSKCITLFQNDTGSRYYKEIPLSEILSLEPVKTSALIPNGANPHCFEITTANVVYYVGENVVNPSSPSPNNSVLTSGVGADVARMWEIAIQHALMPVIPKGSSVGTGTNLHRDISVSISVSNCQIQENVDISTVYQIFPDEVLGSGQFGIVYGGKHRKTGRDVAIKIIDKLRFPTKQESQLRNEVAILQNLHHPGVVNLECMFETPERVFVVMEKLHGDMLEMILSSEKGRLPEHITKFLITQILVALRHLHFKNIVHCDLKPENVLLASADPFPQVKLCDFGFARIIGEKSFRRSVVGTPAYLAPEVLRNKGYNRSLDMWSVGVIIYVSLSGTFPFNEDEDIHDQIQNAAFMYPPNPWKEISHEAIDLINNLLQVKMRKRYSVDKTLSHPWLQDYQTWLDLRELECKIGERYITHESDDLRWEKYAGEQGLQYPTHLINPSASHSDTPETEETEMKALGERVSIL
ABCG2 inh = ABCG2 efflux pump inhibitors, primary screen, multiplex with ABCB1, IgMXP3 cells, flow cytometry. hit rate 0.1% among 190,000. Broad substrate specificity ATP-binding cassette transporter ABCG2 (Homo sapiens), Q9UNQ0. inhibition, % at 6.6 µM. JC-1 efflux. AID 1325, 2008;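 active = inhibition above 80%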
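System: two drug-resistant human cell lines, ABCG2 and ABCB1; controls: nicardipine high and DMSO low controls; times: 10 min exposure at 25 °C with rotation, no wash; detection: flow cytometry of retained JC-1 fluorescence; read-out basis: percent efflux inhibition, scaled nicardipine 100% to DMSO 0%; doses: one concentration, 6.6 µM final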
Lmaj promast = Leishmania major promastigote growth inhibition, primary screen; inhibition, % at 10 µM; AID 1063, 2008; hit rate 9% among 200,000; Leishmania major promastigotes, resazurin fluorescence viability;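 note: promastigotes grown with compound for 44 hours at 28 °C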
Numbers stand for hits. Cut-off read from the data, not from the text of the source, unless noted: active = inhibition above about 50%; inactive = the rest.

C=CCN(CC=C)CCOc1cccc2ccccc12 was read as Avidin bead fluor inactive, ABCB1 inh inactive, GSH bead fluor inactive, PKD1 kinase inh inactive, ABCG2 inh inactive and Lmaj promast 62.
Screening Cc1cc(=O)oc(C)c1C(=O)Nc1cccc(F)c1 returned Avidin bead fluor inactive.
For Cc1cc(NC(=O)c2cc3cccc([N+](=O)[O-])c3[nH]2)ccc1F the results were Avidin bead fluor inactive.
Screening COc1ccc(CN2CCN(c3cccc(C)c3C)CC2)cc1OC returned Avidin bead fluor inactive, ABCB1 inh inactive, GSH bead fluor inactive, PKD1 kinase inh inactive, ABCG2 inh inactive and Lmaj promast 81.
Screening CC(=O)Nc1nc(C)c(-c2csc(Nc3cccc([N+](=O)[O-])c3)n2)s1 returned Avidin bead fluor inactive, ABCB1 inh inactive, GSH bead fluor inactive, PKD1 kinase inh inactive, ABCG2 inh inactive and Lmaj promast 97.
For COc1ccc(Nc2cc(C)nc(N3CCOCC3)n2)cc1 the results were Avidin bead fluor inactive, ABCB1 inh inactive, GSH bead fluor inactive, PKD1 kinase inh inactive, ABCG2 inh inactive and Lmaj promast inactive.
`COc1ccc(-c2c(C(C)=O)c(C)nc3sc4c(=N)n(N)cnc4c23)cc1` gave Avidin bead fluor inactive, ABCB1 inh inactive, GSH bead fluor inactive, PKD1 kinase inh inactive, ABCG2 inh inactive and Lmaj promast 62.
Screening CC(C)CN(CC(C)C)C(=O)CCCC(=O)N(CC(C)C)CC(C)C returned Avidin bead fluor inactive, ABCB1 inh inactive, GSH bead fluor inactive, PKD1 kinase inh inactive, ABCG2 inh inactive and Lmaj promast inactive.
O=[N+]([O-])c1cc2c(cc1/C=N/Nc1nc(N3CCCC3)nc(N3CCCC3)n1)OCO2 was read as Avidin bead fluor inactive, ABCB1 inh inactive, GSH bead fluor inactive, PKD1 kinase inh inactive, ABCG2 inh inactive and Lmaj promast 75.7.
Screening CC(=O)c1cccc(NC(=O)/C=C/c2ccc([N+](=O)[O-])s2)c1 returned Avidin bead fluor inactive, ABCB1 inh inactive, GSH bead fluor inactive, PKD1 kinase inh inactive, ABCG2 inh inactive and Lmaj promast inactive.
`O=C(NC1CCCC1)C(c1ccccc1)N(Cc1ccc2c(c1)OCO2)C(=O)Cc1cccs1` (centres undefined) gave Avidin bead fluor inactive, ABCB1 inh inactive, GSH bead fluor inactive, PKD1 kinase inh inactive, ABCG2 inh inactive and Lmaj promast 82.
`COc1ccc(CNc2ncccn2)cc1OC` gave Avidin bead fluor inactive, ABCB1 inh inactive, GSH bead fluor inactive, PKD1 kinase inh inactive, ABCG2 inh inactive and Lmaj promast inactive.
For Cc1nc([N+](=O)[O-])c(Br)n1CC(=O)c1ccc(Cl)cc1 the results were Avidin bead fluor inactive, ABCB1 inh inactive, GSH bead fluor inactive, PKD1 kinase inh inactive, ABCG2 inh inactive and Lmaj promast 99.
Cc1cccc(OCCCCCn2ccnc2)c1C was read as Avidin bead fluor inactive, ABCB1 inh inactive, GSH bead fluor inactive, PKD1 kinase inh inactive, ABCG2 inh inactive and Lmaj promast 99.
Screening COc1ccc2nc(-c3ccccc3)cc(OC)c2c1 returned Avidin bead fluor inactive, ABCB1 inh inactive, GSH bead fluor inactive, PKD1 kinase inh inactive, ABCG2 inh inactive and Lmaj promast inactive.
For CCCC(=O)NCn1nnc(-c2ccc(Cl)cc2)n1 the results were Avidin bead fluor 50, ABCB1 inh inactive, GSH bead fluor inactive, PKD1 kinase inh inactive, ABCG2 inh inactive and Lmaj promast inactive.
For COc1ccc(C2CC(=O)c3cnc(N4CCN(Cc5ccccc5)CC4)nc3C2)cc1 (centres undefined) the results were Avidin bead fluor inactive, ABCB1 inh inactive, GSH bead fluor inactive, PKD1 kinase inh inactive, ABCG2 inh inactive and Lmaj promast inactive.
For CCOC(=O)c1c(C)[nH]c(N=Nc2ccc(C)cc2C)c1C the results were Avidin bead fluor inactive, ABCB1 inh inactive, GSH bead fluor inactive, PKD1 kinase inh inactive, ABCG2 inh inactive and Lmaj promast inactive.
Screening CCOC(=O)/C=C/C(=O)OCC(=O)NCc1ccccc1 returned Avidin bead fluor inactive, ABCB1 inh inactive, GSH bead fluor inactive, PKD1 kinase inh inactive, ABCG2 inh inactive and Lmaj promast 54.8.
Screening CC(=O)NC(C)c1nc2ccccc2n1CC(=O)NC(C)CCc1ccccc1 (centres undefined) returned Avidin bead fluor inactive, ABCB1 inh inactive, GSH bead fluor inactive, PKD1 kinase inh inactive, ABCG2 inh inactive and Lmaj promast inactive.
For COc1ccc(C[C@H]2CN3C(=NC[C@@H]3Cc3ccccc3)N2CCNC(=O)c2ccc(C)c(Br)c2)cc1 the results were Avidin bead fluor inactive, ABCB1 inh inactive, GSH bead fluor inactive, PKD1 kinase inh inactive, ABCG2 inh inactive and Lmaj promast 95.
For CC(=O)Nc1ccc(S(=O)(=O)c2c(N)n(CCN3CCOCC3)c3nc4ccccc4nc23)cc1 the results were Avidin bead fluor inactive, ABCB1 inh inactive, GSH bead fluor inactive, PKD1 kinase inh inactive, ABCG2 inh inactive and Lmaj promast inactive.
`O=C(/C=C/c1ccccc1)N1CCC(N2CCC(C(=O)N3CCOCC3)CC2)CC1` gave Avidin bead fluor inactive, ABCB1 inh inactive, GSH bead fluor inactive, PKD1 kinase inh inactive, ABCG2 inh inactive and Lmaj promast 51.
Screening COc1ccc(-c2cc(-c3cc(C)ccc3O)[nH]n2)cc1 returned Avidin bead fluor inactive, ABCB1 inh inactive, GSH bead fluor inactive, PKD1 kinase inh inactive, ABCG2 inh inactive and Lmaj promast inactive.
For C=CCn1c(CCc2cc(C(C)(C)C)c(O)c(C(C)(C)C)c2)n[nH]c1=S the results were Avidin bead fluor inactive, ABCB1 inh inactive, GSH bead fluor inactive, PKD1 kinase inh inactive, ABCG2 inh inactive and Lmaj promast inactive.
COc1ccc(CCNC(=O)C2CCC(CNS(=O)(=O)c3ccccc3)CC2)cc1OC (centres undefined) was read as Avidin bead fluor inactive, ABCB1 inh inactive, GSH bead fluor inactive, PKD1 kinase inh inactive, ABCG2 inh inactive and Lmaj promast inactive.
Clc1cc(Br)ccc1OCCN1CCOCC1 was read as Avidin bead fluor inactive, ABCB1 inh inactive, GSH bead fluor inactive, PKD1 kinase inh inactive, ABCG2 inh inactive and Lmaj promast 93.
